Reference: PMC10439066 (Drugs in R&D, 2023)

Legend:
[1] = molecular target: T1, AKR1C3 (Homo sapiens, UniProt P42330); assay: AKR1C3 biochemical assay; details: in vitro
T1 sequence (P42330 1-323): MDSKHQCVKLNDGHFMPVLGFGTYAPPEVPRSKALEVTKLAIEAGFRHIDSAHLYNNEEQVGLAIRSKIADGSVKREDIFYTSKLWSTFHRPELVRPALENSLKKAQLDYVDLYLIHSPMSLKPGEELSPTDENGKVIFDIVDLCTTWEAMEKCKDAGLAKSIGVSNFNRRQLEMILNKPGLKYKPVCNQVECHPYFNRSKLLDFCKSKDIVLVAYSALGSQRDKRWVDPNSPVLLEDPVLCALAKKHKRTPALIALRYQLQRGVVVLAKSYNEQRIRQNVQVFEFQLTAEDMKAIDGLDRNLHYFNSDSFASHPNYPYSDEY

[2] = molecular target: T2, recombinant human AKR1C2 (Homo sapiens, UniProt P52895); assay: Related enzyme screen; assay type: biochemical; details: preclinical screen
T2 sequence (P52895 1-323): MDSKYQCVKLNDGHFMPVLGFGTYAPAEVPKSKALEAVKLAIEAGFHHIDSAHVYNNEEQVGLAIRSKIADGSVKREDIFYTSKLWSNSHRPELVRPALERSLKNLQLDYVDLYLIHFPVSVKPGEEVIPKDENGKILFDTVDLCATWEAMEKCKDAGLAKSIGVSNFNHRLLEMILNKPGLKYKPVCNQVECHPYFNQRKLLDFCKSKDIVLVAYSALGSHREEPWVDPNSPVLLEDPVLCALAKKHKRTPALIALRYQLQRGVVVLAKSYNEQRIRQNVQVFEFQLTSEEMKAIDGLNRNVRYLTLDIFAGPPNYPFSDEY

[3] = molecular target: T3, human AKR1D1 (Homo sapiens, UniProt P51857); assay: AKR1D1 inhibition, cortisone as model substrate; assay type: biochemical
T3 sequence (P51857 1-326): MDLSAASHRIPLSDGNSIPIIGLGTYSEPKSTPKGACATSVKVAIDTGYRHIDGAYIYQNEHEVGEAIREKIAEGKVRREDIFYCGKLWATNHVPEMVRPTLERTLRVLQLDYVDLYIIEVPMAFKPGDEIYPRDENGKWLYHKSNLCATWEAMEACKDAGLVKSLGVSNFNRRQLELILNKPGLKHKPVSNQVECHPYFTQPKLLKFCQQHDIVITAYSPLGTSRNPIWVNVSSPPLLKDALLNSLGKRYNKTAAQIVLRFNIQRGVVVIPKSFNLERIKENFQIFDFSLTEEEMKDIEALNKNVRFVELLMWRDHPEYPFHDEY

[4] = test system: 134 human targets including G protein-coupled and nuclear receptors, ion channels, transporters, and enzymes; assay: Specificity panel
[5] = molecular target: BSEP (vesicle assay) (Homo sapiens, UniProt O95342); assay: Transporter inhibition, vesicle assay; assay type: in vitro ADME; details: read-out: Inhibition characteristics in vitro IC50
Sequence of BSEP (vesicle assay) (O95342 whole entry): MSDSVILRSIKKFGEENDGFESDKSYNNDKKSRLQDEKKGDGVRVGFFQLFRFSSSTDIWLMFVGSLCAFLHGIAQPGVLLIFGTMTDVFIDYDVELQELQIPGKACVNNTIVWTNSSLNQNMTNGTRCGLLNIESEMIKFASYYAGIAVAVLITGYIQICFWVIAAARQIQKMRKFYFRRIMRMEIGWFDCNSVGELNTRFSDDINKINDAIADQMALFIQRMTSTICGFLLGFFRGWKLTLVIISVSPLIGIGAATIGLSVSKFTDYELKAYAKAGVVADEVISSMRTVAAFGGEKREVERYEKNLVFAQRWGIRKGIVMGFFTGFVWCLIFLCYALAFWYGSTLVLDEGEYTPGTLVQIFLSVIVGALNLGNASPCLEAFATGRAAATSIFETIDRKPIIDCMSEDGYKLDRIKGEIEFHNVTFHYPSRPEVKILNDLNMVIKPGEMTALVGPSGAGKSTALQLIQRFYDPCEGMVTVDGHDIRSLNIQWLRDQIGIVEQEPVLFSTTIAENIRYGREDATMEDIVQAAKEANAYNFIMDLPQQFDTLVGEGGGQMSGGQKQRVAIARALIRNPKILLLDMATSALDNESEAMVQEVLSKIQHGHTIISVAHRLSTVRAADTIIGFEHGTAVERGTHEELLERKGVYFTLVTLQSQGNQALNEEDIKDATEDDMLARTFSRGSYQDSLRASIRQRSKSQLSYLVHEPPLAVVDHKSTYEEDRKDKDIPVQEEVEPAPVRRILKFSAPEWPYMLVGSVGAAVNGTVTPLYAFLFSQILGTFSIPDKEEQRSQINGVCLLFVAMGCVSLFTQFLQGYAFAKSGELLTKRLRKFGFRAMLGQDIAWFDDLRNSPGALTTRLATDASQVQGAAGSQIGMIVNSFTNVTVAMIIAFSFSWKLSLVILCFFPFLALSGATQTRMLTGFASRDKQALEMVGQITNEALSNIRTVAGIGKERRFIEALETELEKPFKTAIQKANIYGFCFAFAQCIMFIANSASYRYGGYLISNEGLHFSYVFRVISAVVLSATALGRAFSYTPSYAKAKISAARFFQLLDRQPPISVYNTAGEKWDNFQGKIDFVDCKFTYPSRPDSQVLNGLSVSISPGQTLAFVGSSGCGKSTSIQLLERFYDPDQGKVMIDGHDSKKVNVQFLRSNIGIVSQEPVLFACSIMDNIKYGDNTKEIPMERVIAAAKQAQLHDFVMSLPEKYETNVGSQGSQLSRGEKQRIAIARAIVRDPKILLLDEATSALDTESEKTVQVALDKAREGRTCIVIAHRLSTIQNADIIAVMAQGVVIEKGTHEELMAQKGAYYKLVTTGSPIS

[6] = test system: female rats; assay: Repeat-dose in vivo toxicity study, rat; parameters: species or system Wistar strain); details: up to highest tested dose of 70 mg/kg, 13 weeks, Bayer data on file
[7] = test system: adult premenopausal women with endometriosis-related pain symptoms; assay: AKRENDO1 phase IIa trial, liver laboratory parameters; assay type: in vivo, human
How it was run: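 Over 12 weeks of oral dosing or placebo, ALT, AST, total bilirubin and INR were measured at all visits except visit 2. Baseline was the last value before treatment start (visit 3, otherwise screening). Suspected liver injury was worked up per FDA 2009 DILI guidance. Severity was graded by DILI Expert Working Group criteria and causality by RUCAM. Post-baseline ALT was classed by ULN multiples.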

[8] = AKRENDO1 population pharmacokinetic analysis; assay type: in vivo, human; details: 3 mg OD relative to all doses >3 mg; 95% confidence interval, 11–59; popPK model
[9] = test system: estrogen receptor; details: cited from earlier work
[10] = test system: androgen receptor; details: cited from earlier work
[11] = test system: progesterone receptor; details: cited from earlier work
[12] = test system: healthy pre- and postmenopausal women; details: cited from earlier work
[13] = 60 mg BID; cited from earlier work
[14] = 3 mg OD n = 11, largest value per participant
[15] = 3 mg OD n = 11, treatment-emergent
[16] = 10 mg OD n = 31, largest value per participant
[17] = 10 mg OD n = 31, treatment-emergent
[18] = 30 mg BID n = 11, largest value per participant
[19] = 30 mg BID n = 11, treatment-emergent
[20] = 30 mg OD n = 10, largest value per participant
[21] = 30 mg OD n = 10, treatment-emergent
[22] = 60 mg BID n = 27, largest value per participant
[23] = 60 mg BID n = 27, treatment-emergent

CN(CCC(=O)O)C(=O)c1ccc2c(c1)CC[C@@H]1[C@@H]2CC[C@]2(C)C(c3cncc(F)c3)=CC[C@@H]12 [BAY1128688]
IC50 [1]: < 0.002 µM | activity against related enzyme [2]: no relevant activity | inhibition of human AKR1D1 activity ([3]; 100 µM, cortisone as model substrate, Bayer AG, data on file): 11% | activity against related enzyme ([3]; preclinical screen): no relevant activity | interactions in specificity panel [4]: no relevant interactions | IC50 [5]: 3.6 µM | hepatotoxicity [6]: No hepatotoxicity was observed | ALT > 2 × ULN and ≤3 × ULN [7, 14]: 0 n (%) | ALT > 3 × ULN and ≤5 × ULN [7, 14]: 0 n (%) | ALT > 5 × ULN and ≤8 × ULN [7, 14]: 0 n (%) | ALT > 8 × ULN [7, 14]: 0 n (%) | AST > 3 × ULN and ≤5 × ULN [7, 14]: 0 n (%) | AST > 8 × ULN [7, 14]: 0 n (%) | ALT, total number of participants with > 2 × ULN [7, 15]: 0 n (%) | AST, total number of participants with > 2 × ULN [7, 15]: 0 n (%) | Bilirubin in serum > 2 × ULN [7, 15]: 0 n (%) | ALT > 2 × ULN and ≤3 × ULN [7, 16]: 1 (3.2) n (%) | ALT > 3 × ULN and ≤5 × ULN [7, 16]: 0 n (%) | ALT > 5 × ULN and ≤8 × ULN [7, 16]: 0 n (%) | ALT > 8 × ULN [7, 16]: 0 n (%) | AST > 3 × ULN and ≤5 × ULN [7, 16]: 0 n (%) | AST > 8 × ULN [7, 16]: 0 n (%) | ALT, total number of participants with > 2 × ULN [7, 17]: 1 (3.2) n (%) | AST, total number of participants with > 2 × ULN [7, 17]: 0 n (%) | Bilirubin in serum > 2 × ULN [7, 17]: 0 n (%) | ALT > 2 × ULN and ≤3 × ULN [7, 18]: 0 n (%) | ALT > 3 × ULN and ≤5 × ULN [7, 18]: 0 n (%) | ALT > 5 × ULN and ≤8 × ULN [7, 18]: 0 n (%) | ALT > 8 × ULN [7, 18]: 0 n (%) | AST > 3 × ULN and ≤5 × ULN [7, 18]: 0 n (%) | AST > 8 × ULN [7, 18]: 0 n (%) | ALT, total number of participants with > 2 × ULN [7, 19]: 0 n (%) | AST, total number of participants with > 2 × ULN [7, 19]: 0 n (%) | Bilirubin in serum > 2 × ULN [7, 19]: 0 n (%) | ALT > 2 × ULN and ≤3 × ULN [7, 20]: 0 n (%) | ALT > 3 × ULN and ≤5 × ULN [7, 20]: 2 (20.0) n (%) | ALT > 5 × ULN and ≤8 × ULN [7, 20]: 0 n (%) | ALT > 8 × ULN [7, 20]: 1 (10.0) n (%) | AST > 3 × ULN and ≤5 × ULN [7, 20]: 0 n (%) | AST > 8 × ULN [7, 20]: 1 (10.0) n (%) | ALT, total number of participants with > 2 × ULN [7, 21]: 3 (30.0) n (%) | AST, total number of participants with > 2 × ULN [7, 21]: 1 (10.0) n (%) | Bilirubin in serum > 2 × ULN [7, 21]: 1 (10.0) n (%) | ALT > 2 × ULN and ≤3 × ULN [7, 22]: 1 (3.7) n (%) | ALT > 3 × ULN and ≤5 × ULN [7, 22]: 3 (11.1) n (%) | ALT > 5 × ULN and ≤8 × ULN [7, 22]: 1 (3.7) n (%) | ALT > 8 × ULN [7, 22]: 1 (3.7) n (%) | AST > 3 × ULN and ≤5 × ULN [7, 22]: 2 (7.4) n (%) | AST > 8 × ULN [7, 22]: 1 (3.7) n (%) | ALT, total number of participants with > 2 × ULN [7, 23]: 6 (22.2) n (%) | AST, total number of participants with > 2 × ULN [7, 23]: 3 (11.1) n (%) | Bilirubin in serum > 2 × ULN [7, 23]: 2 (7.4) n (%) | Dose-dependency of increase in liver transaminases up to liver injury ([7]; AKRENDO1): Risk increased with dose, but extent of ALT increase/liver injury not directly correlated with exposure | Dose-dependency of isolated increase in serum bilirubin ([7]; AKRENDO1): Directly correlated with exposure | Timing of increase in liver transaminases up to liver injury ([7]; AKRENDO1): >8 weeks of exposure to BAY1128688 | time to restoration of normal ALT levels ([7]; after end of treatment): up to 3 months | participants with ALT increase > 5 × ULN ([7]; all dose groups): Three | participants with increased ALT > 3 × ULN ([7]; all dose groups, 90 exposed): eight | hepatotoxicity (elevations in serum ALT) ([7]; at around 12 weeks of treatment): Dose-/exposure-dependent hepatotoxicity was observed | increase in relative bioavailability [8]: 35% | agonism or antagonism [9]: no relevant agonism or antagonism | agonism or antagonism [10]: no relevant agonism or antagonism | agonism or antagonism [11]: no relevant agonism or antagonism | increases in ALT or AST ([12]; 90 mg OD and 60 mg BID, 2 weeks): no increases | influence on bile acid metabolism ([12]; exploratory evaluation of bile acids): did not indicate any influence | ovarian cycles ([12]; healthy premenopausal women, up to 60 mg BID for 28 days): normal ovarian cycles were maintained | serum androsterone ([12]; multiple doses): dose-dependent increase | total concentration in human plasma [13]: approximately 10 µM | unbound maximum steady-state concentration in human plasma [13]: < 0.1 µM
